One experiment concerns the target Integrin alpha-IIb/beta-3 (Homo sapiens, UniProt P05106+P08514). Briefly: In vitro inhibition of biotinylated fibrinogen binding to immobilized fibrinogen receptor. The format is protein-complex assay.
Conditions: not given
Put shortly: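 Binding of biotinylated fibrinogen to immobilized purified GPIIb/IIIa, solid phase; IC50; n = 2.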
Integrin alpha-IIb/beta-3, sequence (P05106 27-788 limits assumed): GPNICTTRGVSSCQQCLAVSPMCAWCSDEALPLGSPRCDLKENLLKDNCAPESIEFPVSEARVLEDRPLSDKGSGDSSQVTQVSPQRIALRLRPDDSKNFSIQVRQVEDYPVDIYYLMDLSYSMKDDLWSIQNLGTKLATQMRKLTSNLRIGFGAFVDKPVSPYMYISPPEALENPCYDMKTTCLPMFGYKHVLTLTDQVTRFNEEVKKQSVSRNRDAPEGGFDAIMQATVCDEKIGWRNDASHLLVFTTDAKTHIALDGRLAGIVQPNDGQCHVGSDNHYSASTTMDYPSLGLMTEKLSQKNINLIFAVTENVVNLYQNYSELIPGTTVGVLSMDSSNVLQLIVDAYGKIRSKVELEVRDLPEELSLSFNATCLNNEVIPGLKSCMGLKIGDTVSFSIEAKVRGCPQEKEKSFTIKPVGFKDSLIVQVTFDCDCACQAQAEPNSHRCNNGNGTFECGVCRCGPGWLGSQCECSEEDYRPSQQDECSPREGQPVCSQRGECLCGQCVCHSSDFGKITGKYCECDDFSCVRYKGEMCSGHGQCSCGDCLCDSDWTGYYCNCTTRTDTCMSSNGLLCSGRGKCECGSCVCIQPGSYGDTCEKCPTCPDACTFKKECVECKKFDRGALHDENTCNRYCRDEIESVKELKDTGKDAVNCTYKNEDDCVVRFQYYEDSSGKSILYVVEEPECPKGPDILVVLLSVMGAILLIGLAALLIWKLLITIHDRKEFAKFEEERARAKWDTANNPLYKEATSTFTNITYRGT
Integrin alpha-IIb/beta-3, sequence (P08514 32-887 limits assumed): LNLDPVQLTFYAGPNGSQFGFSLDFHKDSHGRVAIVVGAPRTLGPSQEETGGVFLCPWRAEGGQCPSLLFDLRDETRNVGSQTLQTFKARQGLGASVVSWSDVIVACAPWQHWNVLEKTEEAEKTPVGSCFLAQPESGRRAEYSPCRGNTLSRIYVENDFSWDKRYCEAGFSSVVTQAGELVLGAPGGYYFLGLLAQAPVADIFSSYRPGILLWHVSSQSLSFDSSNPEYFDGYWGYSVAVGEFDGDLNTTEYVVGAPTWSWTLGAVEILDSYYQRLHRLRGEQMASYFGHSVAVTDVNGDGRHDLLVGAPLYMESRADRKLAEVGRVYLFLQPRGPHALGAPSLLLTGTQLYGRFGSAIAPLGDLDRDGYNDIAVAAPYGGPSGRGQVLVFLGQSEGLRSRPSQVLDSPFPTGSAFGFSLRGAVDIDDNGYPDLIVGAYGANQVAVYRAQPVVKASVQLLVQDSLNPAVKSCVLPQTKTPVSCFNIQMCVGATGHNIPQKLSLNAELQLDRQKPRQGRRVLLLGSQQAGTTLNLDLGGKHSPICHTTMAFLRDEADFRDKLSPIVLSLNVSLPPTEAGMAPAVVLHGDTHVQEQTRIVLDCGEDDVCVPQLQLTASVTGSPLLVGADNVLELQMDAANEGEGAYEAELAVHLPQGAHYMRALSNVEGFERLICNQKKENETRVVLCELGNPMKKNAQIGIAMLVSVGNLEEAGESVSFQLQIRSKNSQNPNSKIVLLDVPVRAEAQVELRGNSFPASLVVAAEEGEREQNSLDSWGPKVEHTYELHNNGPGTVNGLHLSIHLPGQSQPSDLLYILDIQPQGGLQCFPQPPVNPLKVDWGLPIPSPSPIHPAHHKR
Integrin alpha-IIb/beta-3, sequence (P08514 891-1039 limits assumed): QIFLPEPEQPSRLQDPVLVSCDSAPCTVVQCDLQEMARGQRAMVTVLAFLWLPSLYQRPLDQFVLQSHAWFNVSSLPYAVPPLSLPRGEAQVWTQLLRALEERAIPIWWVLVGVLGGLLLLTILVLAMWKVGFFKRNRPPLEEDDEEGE
Turning to `C#Cc1cncc([C@H](CC(=O)O)NC(=O)[C@@H]2CCCN(C(=O)CCC3CCNCC3)C2)c1`, the IC50 (commonly the concentration at which inhibition is half-maximal) was determined as 0.24 nM.

`O=C(O)C[C@H](NC(=O)[C@@H]1CCCN(C(=O)CCC2CCNCC2)C1)c1cncc(Br)c1` had an IC50 of 0.21 nM.

In the case of `O=C(O)CC(NC(=O)C1CCCN(C(=O)CCC2CCNCC2)C1)c1cncc(-c2cccc([N+](=O)[O-])c2)c1` (centres undefined), the IC50 is 14 nM.

`O=C(O)C[C@@H](NC(=O)[C@@H]1CCCN(C(=O)CCC2CCNCC2)C1)c1cnc2ccccc2c1` (stereo in doubt; 33) registered a concentration for half-maximal inhibition (IC50) of 0.18 nM.

With `O=C(O)CC(NC(=O)C1CCCN(C(=O)CCC2CCNCC2)C1)c1cncc(-c2ccccc2)c1` (centres undefined), the half-inhibitory concentration (IC50) is 1.8 nM.

For the compound `O=C(O)CC(NC(=O)C1CCCN(C(=O)CCC2CCNCC2)C1)c1cncc(-c2cccc3ccccc23)c1` (centres undefined), the IC50 was determined as 26 nM.

For the compound `COc1ccc(-c2cncc(C(CC(=O)O)NC(=O)C3CCCN(C(=O)CCC4CCNCC4)C3)c2)cc1` (centres undefined), the IC50 was 11 nM.

Take `O=C(O)C[C@H](NC(=O)[C@@H]1CCCN(C(=O)CCC2CCNCC2)C1)c1cnc(Cl)c(Cl)c1`: the IC50 turned out to be 0.34 nM.

In turn, `Cc1ccc(-c2cncc(C(CC(=O)O)NC(=O)C3CCCN(C(=O)CCC4CCNCC4)C3)c2)cc1` (centres undefined) gave an IC50 of 24 nM.

`O=C(O)CC(NC(=O)C1CCCN(C(=O)CCC2CCNCC2)C1)c1cncc(-c2ccsc2)c1` (centres undefined): the IC50 worked out at 2 nM.

With `O=C(O)C[C@@H](NC(=O)[C@@H]1CCCN(C(=O)CCC2CCNCC2)C1)c1cnc2ccccc2c1` (stereo in doubt; 34), the IC50 came to 0.37 nM.

`O=C(O)C[C@@H](C#Cc1ccccc1)NC(=O)[C@@H]1CCCN(C(=O)CCC2CCNCC2)C1` displayed an IC50 of 0.29 nM.

With `O=C(C[C@H](NC(=O)[C@@H]1CCCN(C(=O)CCC2CCNCC2)C1)c1cccnc1)OCCC1CCCCC1`, the IC50 stood at 3.8 nM. This IC50 lies about 13-fold higher than the previous one.

Turning to `COc1cccc(-c2cncc(C(CC(=O)O)NC(=O)C3CCCN(C(=O)CCC4CCNCC4)C3)c2)c1` (centres undefined), the IC50 amounted to 11 nM.

`COc1ncc([C@H](CC(=O)O)NC(=O)[C@@H]2CCCN(C(=O)CCC3CCNCC3)C2)cc1Cl` showed an IC50 of 3.8 nM.

As for `O=C(O)C[C@H](NC(=O)[C@@H]1CCCN(C(=O)CCC2CCNCC2)C1)c1ccc(-c2ccsc2)nc1`, the IC50 came to 0.37 nM.

`O=C(O)CCNC(=O)[C@@H]1CCCN(C(=O)CCC2CCNCC2)C1` yielded a 50% inhibitory concentration (IC50) of 4.8 nM. Compared with the last compound, the IC50 is about 13-fold higher.

`O=C(O)C[C@H](NC(=O)[C@@H]1CCCN(C(=O)CCC2CCNCC2)C1)c1ccc(Cl)nc1` showed an IC50 of 0.14 nM.

For the compound `O=C(O)C[C@H](C#Cc1ccccc1)NC(=O)[C@@H]1CCCN(C(=O)CCC2CCNCC2)C1`, the IC50 came out at 0.22 nM.

For `O=C(O)C[C@@H](NC(=O)[C@@H]1CCCN(C(=O)CCC2CCNCC2)C1)c1ccc(Cl)s1`, the IC50 amounted to 0.1 nM. Against the preceding compound, the IC50 is about 2.2-fold lower.

With `O=C(O)C[C@H](NC(=O)[C@@H]1CCCN(C(=O)/C=C/C2CCNCC2)C1)c1cccnc1`, the IC50 came to 0.81 nM.

For `O=C(O)CC(NC(=O)C1CCCN(C(=O)CCC2CCNCC2)C1)c1cncc(-c2ccc(Cl)s2)c1` (centres undefined), the IC50 came to 57 nM.

In turn, `O=C(O)CC(NC(=O)C1CCCN(C(=O)CCC2CCNCC2)C1)c1cncc(Br)c1` (centres undefined) had an IC50 of 3 nM. Against the preceding compound, the IC50 is about 19-fold lower.

Compound `Cc1ccc([C@H](CC(=O)O)NC(=O)[C@@H]2CCCN(C(=O)CCC3CCNCC3)C2)cn1` showed an IC50 of 0.13 nM.

For `O=C(O)CC(NC(=O)C1CCCN(C(=O)CCC2CCNCC2)C1)c1cccnc1` (centres undefined), the IC50 is 3 nM.

A further experiment deals with Canis familiaris. Briefly: Inhibitory activity tested in ex vivo (canine) against ADP-induced platelet aggregation at the dose of 1 mg/kg.
Conditions: not given
The format is functional, Canis lupus familiaris. Put shortly:
(§1)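 Fasted mongrel dogs (8–22 kg, n = 3) given compound orally by stomach tube in 10 mL water. Citrated cephalic-vein blood drawn pre-dose and at 30, 60, 90, 120, 180, 240, 360 min. PRP adjusted to 300 000/μL with PPP, warmed 2 min at 37 °C, and aggregated with 20 μM ADP, read as light transmission. Inhibition is drug versus vehicle; duration is time at ≥50% inhibition.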
In turn, `O=C(O)C[C@H](C#Cc1ccccc1)NC(=O)[C@@H]1CCCN(C(=O)CCC2CCNCC2)C1` showed a Duration of less than 30 min.

In a further experiment the test system is Canis familiaris. Put plainly: Ex vivo duration of inhibition of ADP-induced canine platelet aggregation by 3 mg/kg. The experiment is classed as functional, Canis lupus familiaris.
Conditions: not given
Put shortly:
as §1
Compound `O=C(O)C[C@H](NC(=O)[C@@H]1CCCN(C(=O)CCC2CCNCC2)C1)c1cncc(Br)c1` registered a Duration of 180 min.

`O=C(O)C[C@H](NC(=O)[C@@H]1CCCN(C(=O)CCC2CCNCC2)C1)c1cnc(Cl)c(Cl)c1` yielded a Duration of 150 min.

For the compound `O=C(C[C@H](NC(=O)[C@@H]1CCCN(C(=O)CCC2CCNCC2)C1)c1cccnc1)OCCC1CCCCC1`, the Duration was 120 min.

On to `COc1ncc([C@H](CC(=O)O)NC(=O)[C@@H]2CCCN(C(=O)CCC3CCNCC3)C2)cc1Cl`, for which the Duration is reported as 30 min.

As for `O=C(O)C[C@H](NC(=O)[C@@H]1CCCN(C(=O)CCC2CCNCC2)C1)c1ccc(-c2ccsc2)nc1`, the Duration is 150 min.

In turn, `O=C(O)CCNC(=O)[C@@H]1CCCN(C(=O)CCC2CCNCC2)C1` had a Duration of 120 min.

The compound `O=C(O)C[C@H](NC(=O)[C@@H]1CCCN(C(=O)CCC2CCNCC2)C1)c1ccc(Cl)nc1` displayed a Duration of 210 min.

As to `O=C(O)C[C@H](NC(=O)[C@@H]1CCCN(C(=O)/C=C/C2CCNCC2)C1)c1cccnc1`, the Duration came out at 210 min.

`Cc1ccc([C@H](CC(=O)O)NC(=O)[C@@H]2CCCN(C(=O)CCC3CCNCC3)C2)cn1` had a Duration of 210 min.

The species entered for the next experiment is Homo sapiens. Briefly: In vitro inhibitory potency against human gel filtered platelet (GFP) aggregation. The experiment is classed as functional.
Conditions: not given
The method in brief:
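Human gel-filtered platelets, aggregation induced by thrombin; IC50; n = 2.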
On to `O=C(O)C[C@@H](NC(=O)[C@@H]1CCCN(C(=O)CCC2CCNCC2)C1)c1cnc2ccccc2c1` (stereo in doubt; 34), for which half-maximal inhibition (IC50) required 1200 nM.

Staying with this experiment, now noted: Homo sapiens.
Take `C#Cc1cncc([C@H](CC(=O)O)NC(=O)[C@@H]2CCCN(C(=O)CCC3CCNCC3)C2)c1`: half-maximal inhibition (IC50) was put at 30 nM.

For `O=C(O)C[C@H](NC(=O)[C@@H]1CCCN(C(=O)CCC2CCNCC2)C1)c1cncc(Br)c1`, inhibition was half-maximal at 20 nM (IC50).

In the case of `O=C(O)C[C@H](NC(=O)[C@@H]1CCCN(C(=O)CCC2CCNCC2)C1)c1cnc(Cl)c(Cl)c1`, half-maximal inhibition (IC50) was put at 220 nM.

Regarding `O=C(O)C[C@@H](C#Cc1ccccc1)NC(=O)[C@@H]1CCCN(C(=O)CCC2CCNCC2)C1`, the IC50 worked out at 3500 nM. Compared with the last compound, the IC50 is about 16-fold higher.

As to `O=C(C[C@H](NC(=O)[C@@H]1CCCN(C(=O)CCC2CCNCC2)C1)c1cccnc1)OCCC1CCCCC1`, the IC50 was 2200 nM.

Compound `COc1ncc([C@H](CC(=O)O)NC(=O)[C@@H]2CCCN(C(=O)CCC3CCNCC3)C2)cc1Cl` had an IC50 of 90 nM. Against the preceding compound, the IC50 is about 24-fold lower.

In the case of `O=C(O)C[C@H](NC(=O)[C@@H]1CCCN(C(=O)CCC2CCNCC2)C1)c1ccc(-c2ccsc2)nc1`, the IC50 amounted to 200 nM. Against the preceding compound, the IC50 is about 2.2-fold higher.

Turning to `O=C(O)CCNC(=O)[C@@H]1CCCN(C(=O)CCC2CCNCC2)C1`, half-maximal inhibition (IC50) required 270 nM.

`O=C(O)C[C@H](NC(=O)[C@@H]1CCCN(C(=O)CCC2CCNCC2)C1)c1ccc(Cl)nc1`: inhibition was half-maximal at 20 nM (IC50).

`O=C(O)C[C@H](C#Cc1ccccc1)NC(=O)[C@@H]1CCCN(C(=O)CCC2CCNCC2)C1` showed an IC50 of 80 nM. This IC50 is about 4-fold higher than that of the compound before.

The compound `O=C(O)C[C@@H](NC(=O)[C@@H]1CCCN(C(=O)CCC2CCNCC2)C1)c1ccc(Cl)s1` yielded an IC50 of 40 nM.

Turning to `O=C(O)C[C@H](NC(=O)[C@@H]1CCCN(C(=O)/C=C/C2CCNCC2)C1)c1cccnc1`, half-maximal inhibition (IC50) required 160 nM.

Regarding `Cc1ccc([C@H](CC(=O)O)NC(=O)[C@@H]2CCCN(C(=O)CCC3CCNCC3)C2)cn1`, the IC50 was 30 nM.

Source of the values: ChEMBL document CHEMBL1132284, “Potent, orally active GPIIb/IIIa antagonists containing a nipecotic acid subunit. Structure-activity studies leading to the discovery of RWJ-53308” (J Med Chem, 1999).
